# Shown are actives, neighbours in structure and some others; about 3.5% of the full set was active somewhere.
# RGS4 inh: RGS4 inhibitors, primary screen, cell-based, HEK293 M3R inducible RGS4, calcium flux; Fluo-4 calcium flux; stronger effect = higher value; triggered by carbachol at its EC20; Regulator of G-protein signaling 4 (Homo sapiens), P49798; B-score at 10 µM; 310,000 tested, 0.45% active;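 active = B-score, a plate-corrected calcium signal, over three deviations above library mean, with baseline fluorescence within five deviations of library mean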;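 also: RGS4 expression induced by doxycycline in cells with stable M3 receptor; B-score is computed from the integrated fluorescence ratio over baseline after carbachol; higher B-score means a larger calcium signal and so more RGS4 inhibition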
# Target sequence (P49798 whole entry, looked up): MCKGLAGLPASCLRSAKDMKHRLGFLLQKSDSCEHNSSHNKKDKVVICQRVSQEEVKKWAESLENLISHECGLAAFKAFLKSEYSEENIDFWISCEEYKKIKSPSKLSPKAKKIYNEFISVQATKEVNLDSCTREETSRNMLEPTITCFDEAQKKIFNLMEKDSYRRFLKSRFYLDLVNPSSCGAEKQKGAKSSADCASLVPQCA
# MrgX1 allo act: positive allosteric modulators of MrgX1, primary screen, HEK293 cells, Fluo-4 calcium flux | B-score at 10 µM | 310,000 tested, 0.63% active | FDSS; stronger effect = higher value;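 active = plate-corrected calcium response at least 3 library SD above typical, normal starting fluorescence, not activating the receptor alone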;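 also: compound read alongside a low EC10 to EC30 dose of BAM8-22 agonist; peak minus trough fluorescence over baseline measured at the second addition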
# Target sequence (Q96LB2 whole entry, looked up): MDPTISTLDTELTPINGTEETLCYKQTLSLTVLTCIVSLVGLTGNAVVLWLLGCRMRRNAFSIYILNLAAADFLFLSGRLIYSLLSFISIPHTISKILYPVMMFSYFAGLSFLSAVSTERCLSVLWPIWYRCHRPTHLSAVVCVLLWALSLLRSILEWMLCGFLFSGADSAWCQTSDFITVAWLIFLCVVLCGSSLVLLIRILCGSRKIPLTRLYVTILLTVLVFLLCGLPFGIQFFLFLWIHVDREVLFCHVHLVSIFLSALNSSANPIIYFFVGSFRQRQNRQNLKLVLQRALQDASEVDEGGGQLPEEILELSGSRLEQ
# RGS4 pot: RGS4 potentiators or activators, primary screen, cell-based, HEK293 M3R inducible RGS4, calcium flux | AID 463111, 2010 | carbachol calcium flux Fluo4; stronger effect = lower value | 310,000 tested, 0.92% active | B-score at 10 µM;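 active = B-score of the integrated calcium signal more than 4 SD below the library mean, with starting fluorescence not abnormally high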;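 also: negative B-score means reduced calcium response which marks RGS4 activation or potentiation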
#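 Detection: kinetic calcium fluorescence imaging with Fluo4-AM dye, 2 µM / Material: HEK293 cells with stable M3R and inducible RGS4 / Schedule: recording 10 s baseline at 1 Hz, 100 s post-agonist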
# MrgX1 agonist: agonists of human MrgX1 receptor, primary screen, HEK293 cells, Fluo-4 calcium flux. Fluo-4 calcium fluorescence, agonist mode; stronger effect = higher value. B-score at 10 µM. 310,000 tested, 0.44% active. AID 588627, 2011;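 active = calcium response B-score plate-corrected fluorescence ratio at least 3 library SD, with starting fluorescence B-score inside 5 SD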
#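 Test system: HEK293 cells stably expressing human MrgX1 receptor; Input: fifteen thousand cells per well; Dosing: compound delivered in addition one of three; Schedule: overnight seeding, then 1 h dark dye loading; Technique: Fluo-4 NW calcium fluorescence; Measure: B-scored fluorescence response ratio; Controls: positive and negative controls per plate.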
# MrgX1 antagonist: antagonists of human MrgX1 receptor, primary screen, HEK293 cells, Fluo-4 calcium flux; 310,000 tested, 1.3% active; B-score at 10 µM; BAM8-22 antagonism; stronger effect = lower value; Mas-related G-protein coupled receptor member X1 (Homo sapiens), Q96LB2; AID 588676, 2011;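 active = calcium-response B-score plate-corrected more than 3 library SD below zero, starting fluorescence within 5 deviations, no agonist response on first addition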;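 also: peak minus trough fluorescence over baseline after final BAM8-22 challenge near maximal dose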
# * hit, by the source's call; i = inactive; x = no result shown.
SMILES,RGS4 inh,MrgX1 allo act,RGS4 pot,MrgX1 agonist,MrgX1 antagonist
O=C(Nc1ccccc1C(F)(F)F)N1CCN(C(c2ccccc2)c2ccccc2)CC1,i,i,i,i,-7.1*
O=[N+]([O-])c1ccc(N/N=C/c2ccc[nH]2)cc1,x,i,x,27*,i
CC1=CC(C)(C)N(C(=O)CCl)c2cc(C)ccc21,i,i,i,i,i
COCCCNC(=O)CSc1nc2cc(S(=O)(=O)N3CCCCC3)ccc2o1,i,i,i,i,i
Cc1ccc(S(=O)(=O)N2CCN(C(=O)C3CCCC3)CC2)cc1C,i,i,i,i,i
Cc1cnc(C(=O)OC(C)C(=O)c2c(C)[nH]c3ccccc23)cn1 (stereo not given),i,i,i,i,i
CCc1ccc(OCC(=O)OCC(=O)NCCNC(=O)COC(=O)COc2ccc(CC)cc2)cc1,i,i,i,i,i
O=C1Nc2ccc(Br)cc2/C1=C/c1ccc(C(=O)O)cc1,8*,i,i,i,i
COc1ccc(OC)c(NC(=O)c2c(NC(=O)CCC(=O)O)sc3c2CCCCC3)c1,i,7*,i,i,i
CCCCCc1ccc(OCCOCCn2c[n+](C)c3ccccc32)c(CCCCC)c1,i,x,-7.6*,x,x
COC(=O)c1ccc(NC(=O)Nc2ccc([N+](=O)[O-])cc2)cc1,i,i,i,i,-7.6*
CCOc1ccc(CNC(=O)CCCC(=O)n2ncc3cc(C)ccc32)cc1,i,i,i,i,i
CC1=CC(=C(C#N)c2nc3ccccc3s2)C=C(C)N1Cc1ccco1,i,i,-7.6*,i,i
CCc1cccc(NC(=O)C2CC2c2ccccc2)c1 (stereo not given),i,i,i,i,i
CC1C/C(=C/c2ccco2)C(=O)/C(=C/c2ccco2)C1 (stereo not given),6.6*,i,i,i,i
Cc1nc2nc(-c3cccs3)cn2nc1C,i,i,-7*,i,i
[O-][n+]1cccc2c(Br)cc(Br)c(O)c21,i,i,i,i,-4.7*
O=C(NCCCn1ccnc1)C1c2ccccc2Oc2ccccc21,i,i,-7.4*,i,i
O=c1oc2ccccc2cc1-c1csc(NN=C2CCCCC2)n1,i,i,-7.5*,i,i
Cc1ccccc1OCC(=O)N/N=C/c1ccc2c(c1)OCCO2,i,6.5*,i,i,i
CCOc1ccc(C2=C/C(=C/c3cccnc3)C(=O)O2)cc1,i,28*,i,i,i
Cc1cc2oc(=O)cc(CN(C)Cc3ccccc3F)c2cc1Cl,i,i,-7*,i,i
Cc1ccc2c(c1)N(C)/C(=C/c1cccc[n+]1CCO)S2,i,i,-7.3*,i,i
CC12CCC(C/C1=N/NC(=O)COc1ccccc1Cl)C2(C)C (stereo not given),i,i,i,i,i
CCOc1cc(/C=N/NC(=O)c2ccc(CN3CCOCC3)cc2)ccc1OC,i,i,i,i,i
SMILES,RGS4 inh,MrgX1 allo act,RGS4 pot,MrgX1 agonist,MrgX1 antagonist
COc1ccc(S(=O)(=O)N2CCOCC2)cc1C(=O)N1CCCCC1,i,i,i,i,i
CC(C)Oc1ccc(Cn2c(-c3ccco3)n[nH]c2=S)cc1,i,i,-7.3*,i,i
Cc1ccc(CNC(=O)c2cc3c(C)nc4ccccc4c3o2)cc1,i,i,i,i,i
CCc1ccc2oc(=O)cc(CN3CCOCC3)c2c1,i,i,i,i,i
CC(CCc1ccccc1)N(C)CC(O)c1cccc([N+](=O)[O-])c1 (stereo not given),i,i,i,i,i
CC1CN(c2nc3ccccc3nc2SCC(=O)Nc2cccc(C(F)(F)F)c2)CC(C)O1 (stereo not given),i,i,-7.6*,i,i
O=C(NCC1CC1)c1cc(-c2ccccc2)nn1CC1CC(c2cccnc2)=NO1 (stereo not given),i,i,i,i,i
O=C(NNC(=S)NC(=O)c1ccc(Br)cc1)c1cccc([N+](=O)[O-])c1,i,i,i,i,i
CN1CCN(C2CCCCC2NS(=O)(=O)c2ccc(Cl)cc2)CC1 (stereo not given),i,i,i,i,i
Cc1ccc(S(=O)(=O)NCc2ccccc2)cc1C(=O)N(C)CC(=O)Nc1c(Cl)cccc1Cl,i,i,i,i,i
CCC(C)NC(=O)C1CCN(S(=O)(=O)c2cccc3nonc23)CC1 (stereo not given),i,i,i,i,i
COc1ccc(C2=Nn3c(nnc3-c3ccccn3)SC2)cc1OC,i,i,i,i,i
CCOC(=O)NC(Nc1ccc(OC)cc1)(C(F)(F)F)C(F)(F)F,i,i,i,i,i
COc1ccc(CCN(C)C(=O)c2oc3ccccc3c2C)cc1OC,i,i,i,i,i
O=C(/C=C/c1cccc([N+](=O)[O-])c1)N1CCN(c2ccccn2)CC1,i,i,i,i,i
CC(NC(=O)CCNC(=O)c1ccco1)c1ccc(F)cc1 (stereo not given),i,i,i,i,i
CN1/C(=C/c2cccc[n+]2C)Sc2ccccc21,i,i,-7.5*,i,i
COc1ccc(N2CCN(CCCNC(=O)C(=O)c3c(C)[nH]c4ccccc34)CC2)cc1,i,i,i,i,i
COC(C/C=C\[C@H](O)[C@H](C)OCc1ccccc1)OC,i,i,i,i,-5.4*
Cc1cc(/C=C2\SC(=S)NC2=O)c(C)n1-c1ccccc1,i,i,i,i,i
N#CN(Cc1ccccc1)Cc1ccccc1,i,i,i,i,i
COc1ccc(C(=O)NCCCNC(=O)c2ccccn2)cc1Br,i,i,i,i,i
CC(C)CCN(C(=S)Nc1cccc(F)c1)C(C)c1cccs1 (stereo not given),i,10*,i,i,i
